Article PMC8367640 (Journal of Applied Glycoscience, 2021)

Test system: BlAga3
Experiment: HPAEC-PAD of released products
Assay type: biochemical, Bifidobacterium longum subsp. longum
Details: 50 mM sodium acetate pH 6.0, 45 °C, 20 min
How it was run: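 His-tagged recombinant BlAga3, TALON-purified (50 mM imidazole fraction, desalted). Enzyme in 50 mM sodium acetate pH 6.0 at 45 °C for 20 min: 0.20 μg/mL with 0.1–10 mM α-D-Gal-(1→3)-L-Ara, or 0.79 μg/mL with 1.0–50 mM raffinose. Stopped with 5 % TCA; released sugars quantified by HPAEC-PAD (NaOH/sodium acetate gradient).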

OC[C@H]1O[C@H](OC[C@H]2O[C@H](O[C@]3(CO)O[C@H](CO)[C@@H](O)[C@@H]3O)[C@H](O)[C@@H](O)[C@@H]2O)[C@H](O)[C@@H](O)[C@H]1O [Raffinose]
Km (1.0-50 mM substrate): 29.5 ± 1 mM

OC[C@H]1O[C@H](O[C@H]2[C@@H](O)COC(O)[C@@H]2O)[C@H](O)[C@@H](O)[C@H]1O (stereo partly drawn) [GA, α-D-Gal-(1→3)-L-Ara]
Km (0.1–10 mM substrate): 0.774 ± 0.014 mM
